According to ChEMBL document CHEMBL4513216, “Probing the Open Global Health Chemical Diversity Library for Multistage-Active Starting Points for Next-Generation Antimalarials” (ACS Infect Dis, 2020):

Assay: Toxicity liver stage against HepG2, at 10uM
Assay type: cell-based
Parameters: test concentration 10 uM, cell line HepG2-A16-CD81EGFP
Details: human, HepG2-A16-CD81EGFP cells; read-out: INHIBITION
In short: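 Uninfected HepG2-A16-CD81EGFP cells, 3 × 10^3 per well, 1536-well, plated on prespotted compound at 10 μM final, parasite-free screening media added to match infected plates; puromycin 10 μM positive, DMSO 0.5% negative; run in parallel with 48 h PbLuc assay at 37 °C, 5% CO2; viability by CellTiter-Glo luminescence, normalized to controls.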

Compound | cytotoxicity at 10 µM [%]
O[C@@H]1C[C@@H](c2nc(-c3ccccc3)no2)N(C2CCOCC2)C1 | -1.83
Cc1ccc(CN[C@@H]2CO[C@H](CNS(=O)(=O)c3ccccc3)[C@H]2O)cc1 | -10.1
COCCOc1ccc(C(=O)N[C@@H]2CNCCC[C@H]2O)cc1 | 4.67
CC1(C)[C@H](Cc2cc(CO)on2)C[C@@H]1N(CC1CC1)CC1CC1 | 3.82
COc1ccc(Nc2nc(N)c(C(C)=O)s2)cc1OC | 1.8
Cc1cc(N2CCCC2)nc(N(C)CCO)c1C#N | 0.252
Cc1cccc(N2CCN(S(=O)(=O)CCN)CC2)c1 | 0.0723
O=S(=O)(NCC1CCN(c2cnccn2)CC1)C1CC1 | 11.3
O=C(Cn1ccc2ccccc21)Nc1cc(N2CCCC2)ncn1 | 4.24
O=C(CSC1CCCC1)N1CCN(c2ccc(-n3cncn3)nn2)CC1 | 6.93
CN1C(=O)C2(CCN(C(=O)C3CCOCC3)CC2)c2ccccc21 | 2.5
CCN1C(=O)CCC12CCN(C(=O)c1ccco1)CC2 | -3.66
CC(=O)NCC(=O)N1CCC2(CC1)C(=O)N(CC1CC1)c1ccccc12 | -4.1
CCN(C)C(=O)c1ncn2c(C3CCN(S(C)(=O)=O)CC3)ccnc12 | -3.68
CC(=O)N1CCC2(CC1)C(=O)N(C)c1c(F)cccc12 | -11.2
CC(C)N(C)Cc1cnc2n1CCN(Cc1cccc(C#N)c1)C2 | 7.48
CCOCC1CN(C(=O)C2=CCCC2)Cc2cnn(C)c21 (stereo not given) | 1.49
CCOC(=O)c1ccc(NC(=O)c2c(O)nc3c(c2O)CCCC3)cc1 | 8.46
Cc1cccc(NC(=O)Cc2cnc3n(C)c(=O)[nH]c(=O)n23)c1 | -5.17
O=C(c1ccnnc1)N1CCC2(CC1)CC(N1CCOCC1)C2 | 6.97
CC(C)(C)NC(=O)c1ccn(COc2ccccc2Cl)n1 | 10.7
CSc1ccc(CNc2n[nH]c(C)n2)cc1 | -3.58

Compound | cytotoxicity at 10 µM [%]
CCn1cc(NC(=O)c2c(C)nn(C)c2C)c(C(N)=O)n1 | 0.946
CCOCCCNc1ncc(-c2onc(C)c2C)c(-c2ccco2)n1 | 10.2
CNc1cccc(CC2COCCN(C(=O)c3cnn(C)c3)C2)n1 (stereo not given) | 2.64
CN(C)C(=O)C1CCc2nnc(CNC(=O)c3ccc(Cl)cc3Cl)n21 (stereo not given) | 7.61
CC(C)(C)n1cc(C#N)cc1NC(=O)CCS(=O)(=O)C1CCCC1 | -0.935
CC(C)CCN1CCN(c2ncnc3nc(N)ccc23)CC1 | 11.5
CC(C(N)=O)N1CCN(c2ncc(Cl)cn2)CC1 (stereo not given) | -1.26
Cc1nn(C)c(Cl)c1C(=O)NCC1(C(N)=O)CCOCC1 | 1.64
CCCc1nnc(SCC(=O)Nc2cc(C(C)(C)C)nn2C)[nH]1 | 10.7
CC(C)(C)NC(=O)N1CCN2C(=O)OCC2C1 (stereo not given) | -1.96
O=C(NC1CCN(c2ccccc2OC(F)F)C1)c1cccnc1 (stereo not given) | 6.89
CCC(=O)NCC(=O)NC(Cc1ccccc1)c1sccc1C (stereo not given) | 9.25
CCSc1cc(C(=O)NC2CCN(C(=O)c3ccncc3)CC2)ccn1 | 5.88
CC(C)(C)C(=O)NCCCC(=O)NC(C)(C)c1ccc2c(c1)OCO2 | 12.1
O=C(CCCn1cncn1)NC1(c2cccc(Br)c2)CC1 | 9.57
CCc1cnc(CN(C)C2CCN(CC3CCN(C(C)=O)CC3)C2)o1 (stereo not given) | 4.84
N#Cc1ccccc1N1CCC(Nc2nccnc2C#N)CC1 | 12.9
O=S(=O)(NCC1CCOC1)N1CCc2ccccc2C1 (stereo not given) | -4.06
Cc1ccc(CNCc2c[nH]nc2C(C)(C)C)c(OC2CCOC2)c1 (stereo not given) | 13.8
CCOCCN1CCN(CCOCC(F)(F)F)CC1 | 1.83
CNC(=O)c1cccc(NC(=O)CN2CCN(S(C)(=O)=O)CC2)c1 | 1.82
CS(=O)(=O)NC[C@H]1OC[C@@H]2CN(Cc3cccnc3)CC[C@@H]21 | 12.7

Compound | cytotoxicity at 10 µM [%]
Cc1ccc(N2CCC3(CCN(C(N)=O)CC3)CC2)nn1 | 1.62
Cc1cnn(C2(C(=O)O)CCN(c3ccnc4cc(Cl)ccc34)CC2)c1 | -6.07
CSc1ccc(-c2nc(CN3CCCC(CNC(C)=O)C3)c(C)o2)cc1 (stereo not given) | 2.32
CSCCCN1C[C@H](NC(=O)c2ccc(C#N)nc2)[C@@H](C2CC2)C1 | 2.72
CCc1cc(NCC(O)CN2CCCCC2)ncn1 (stereo not given) | -0.714
CC(C)c1cc(C(=O)N2CCN(CC3CC3)[C@@H]3CS(=O)(=O)C[C@@H]32)no1 | -2.19
Cc1cc2nc(C(C)C)cc(N(C)CC3CCN(C(C)C)C3)n2n1 (stereo not given) | 7.26
COc1cc(C(=O)N2CC(Oc3ccccc3Cl)C2)ccn1 | -3.52
CC(C)CN1CC(c2nc(-c3ccc(F)cc3)c[nH]2)CC1=O (stereo not given) | 6.8
O=C(O)c1cc(-c2ccoc2)cc(S(=O)(=O)NC2CC2)c1 | -2.18
NC(=O)CN1CCCC(C(=O)N2CCC(Oc3ncccn3)CC2)C1 (stereo not given) | -41.6
O=C(C1CCOc2ccccc2C1)N1Cc2cnn(CCO)c2C1 (stereo not given) | 4.61
CCCS(=O)(=O)N1CCCC(CCC(=O)N(C)CCc2ccccn2)C1 (stereo not given) | 5.02
CCc1oc(C(=O)NCCNS(C)(=O)=O)cc1CN1CCCC1 | 5.53
O=C(O)c1ccnc(-c2ccnc(COc3ccccc3Cl)n2)c1 | -9.86
Cc1nc(N2CCOc3ccc(CO)cc3C2)c2c(C)noc2n1 | 2.18
CCCNc1ncc(CN2CCC3(CC2)CNC(=O)C3)cn1 | -7.07
CCc1ncc2c(n1)CN(C(=O)Cc1cc(OC)cc(OC)c1)C2 | 2.78
CC(C)N1CCCC(C(=O)NCCCc2cnn(C)c2)C1 (stereo not given) | 17.1
Cc1[nH]ccc1C(=O)N[C@H]1CN(S(C)(=O)=O)C[C@@H]1C1CC1 | 3.28
COc1ccc2nc(CNC(=O)c3cc(C(C)C)on3)[nH]c2c1 | 0.0964
CCn1cnnc1CCNC(=O)CCNC(=O)c1ccccc1F | 4.49

Compound | cytotoxicity at 10 µM [%]
O=C(O)[C@@H]1CN(Cc2cc3c(cc2Cl)OCO3)C[C@H]1C1CC1 | 0.0851
c1cc2c(cc1-n1nc(C3CC3)nc1-c1csnn1)OCCO2 | 9.46
Cc1ccc(O)c(CN(Cc2ccccc2)Cc2nccs2)n1 | 0.31
COCCNc1nc2c(c(N3CCn4nc(C)cc4C3)n1)CCNCC2 | 7.8
COc1nc2c(cc1C(=O)NCCc1nc(C)c(C(=O)O)s1)CCC2 | 13.3
CCCS(=O)(=O)N1CCN(c2cc(-n3cnc(C)c3C)ncn2)CC1 | 5.54
CN(C)C[C@@H]1CN(C(=O)Cc2cccc(O)c2)C[C@@H]1CO | 1.92
CC(C)Cc1ncc2c(n1)CN(C(=O)c1ccc(CN3CCCC3)o1)C2 | -1.66
Cc1cc(O)nc(C2CCCN(Cc3ccncc3)C2)n1 (stereo not given) | -2.81
O=C(CN1CCOC(Cn2cccn2)C1)NCc1ccco1 (stereo not given) | -14.6
CC(C)CN1CC(C(=O)NCc2ccnc(-n3cccn3)c2)CC1=O (stereo not given) | -5.48
Cn1ccc(CN2CCC(CC(=O)NC3CCCC3)CC2)cc1=O | -16.8
Cc1cc(CN(C)C(=O)NC2CCN(c3ncccn3)CC2)no1 | -12.8
Cc1cc(C)n(CC2CCCN2C(=O)CCc2ccco2)n1 (stereo not given) | -3.75
Cc1cc(C)c(CNC(=O)NCc2ccc(F)cc2)c(=O)[nH]1 | -6.34
CN(CC(=O)NC1(C)CCS(=O)(=O)C1)Cc1ccc(F)c(F)c1 (stereo not given) | -1.55
Cc1nn(C)c(N(C)C)c1CNCc1ccc(OCCN(C)C)cc1 | -4.89
O=C(c1sccc1C1CC1)N1CCN(CC(F)(F)F)CC1 | -1.58
O=C(O)c1cc(S(=O)(=O)Nc2cc(Cl)ccc2F)cc2c1OCCO2 | -18.7
N#Cc1ccc(OCCNCCn2cccn2)cc1 | -4.11
O=C(CCCNc1ncccn1)N1CCCC(n2cncn2)C1 (stereo not given) | -4.56
Cc1nc(CNCC2CN(C3CC3)CCO2)cs1 (stereo not given) | -10.1

Compound | cytotoxicity at 10 µM [%]
Cc1cc(C(=O)N2CCCC(n3ccnc3)C2)c(C)n1C1CC1 (stereo not given) | 1.19
Cc1noc(Cl)c1CC(=O)N1CCCC(n2cccn2)C1 (stereo not given) | -6.14
CN(Cc1nnc(C2CC2)n1C)C1CCN(Cc2ccc(F)cc2)C1 (stereo not given) | -7.17
COc1ccc(CNCc2ccnc(N3CCOCC3)c2)cc1OC | 1.64
CN1CCOC(CNC(=O)CCCOCCc2ccccc2)C1 (stereo not given) | -3.56
CC(C)c1noc(CCCC(=O)N2CCC(Cc3cccnc3)CC2)n1 | -5.43
CS(=O)(=O)N1CCC(NC(=O)COc2ccc(Cl)c(Cl)c2)CC1 | -6.46
O=C1CC2(CCCNC2)C(=O)N1Cc1ccccc1 (stereo not given) | 12.1
O=C(C[C@@H]1COC[C@H]2CN(C3CCC3)C[C@@H]12)NCc1cccnc1 | 12.9
CN1CCc2c(CNc3ncccn3)n[nH]c2C1 | -3.21
N#Cc1cccc(CN2CC3(CCCCN3c3cncnc3)CC2=O)c1 (stereo not given) | 2.53
CCN(CC)Cc1cnc2n1CCN(Cc1c(C)noc1C)CC2 | 11.2
CNC(=O)COC1COC2(CCN(c3ncccn3)CC2)C1 (stereo not given) | -3.4
O=C(Nc1cnccn1)[C@H]1CO[C@H]2CCN(c3ncc(F)cn3)C[C@H]2C1 | 1.2
CN(C)[C@@H]1CCN(S(=O)(=O)C2CC2)[C@H]1Cc1ccccc1 | -7.46
Cc1cnc(N2CC3(CCN(Cc4cccnc4)C3)C2)nc1 | -2.36
CC(C)CN1CCC2(C=C(C(=O)NC3CC3)c3ccccc32)CC1 | 1.11
CCc1ccc2c(C3CN(CC4CCC4)C3)ncn2c1 | 7.11
Cn1cc(N2CCC3(CCN(Cc4cccnc4)C3)C2=O)cn1 (stereo not given) | 3.63
O=C1C[C@@H]2CC[C@H](CN1)N2C1CCSCC1 | 0.915
O=C(CCC1CCCC1)N1C[C@@H]2CC[C@H]1CN(Cc1ccncc1)C2 | -3.76
Cc1ccoc1C1=NNC(=CN2CCCC(Cn3cncn3)C2)O1 (stereo not given) | -2.07
